{"source": "ChEMBL document CHEMBL5038580", "about": "(J Med Chem, 2022)", "key": {"SARS-CoV-2 [1]": {"tested_on": "SARS-CoV-2", "assay": "Antiviral activity against SARS-CoV-2 assessed as inhibition of viral infection in Caco-2 cells preincubated for 30 min followed by cells addition for 12 hrs and complete medium replacement and measured after 48 hrs by luciferase assay", "format": "functional, organism-based", "conditions": "Severe acute respiratory syndrome coronavirus 2, Caco-2"}, "SARS-CoV-2 [2]": {"tested_on": "SARS-CoV-2", "assay": "Antiviral activity against SARS-CoV-2 assessed as inhibition of viral infection in 293T/ACE2 cells preincubated for 30 min followed by cells addition for 12 hrs and complete medium replacement and measured after 48 hrs by luciferase assay", "format": "functional, organism-based", "conditions": "Severe acute respiratory syndrome coronavirus 2, 293T/ACE2", "method_in_brief": "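ACE2-293T cells (10^4/well) were plated 12 h before infection. Pseudovirus was mixed with peptides serially diluted in FBS-free DMEM for 30 min at 37 °C and added to the cells. After 12 h the medium was replaced with complete medium and cells were incubated 48 h more. Luciferase activity was read.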"}}, "note": "Residues, ends and D or L forms follow the SMILES beside them.", "data": [{"smiles": "CC[C@H](C)[C@H](NC(C)=O)C(=O)N[C@@H](CCC(=O)O)C(=O)N[C@@H](CCC(=O)O)C(=O)N[C@H](C(=O)N[C@H](C(=O)N[C@@H](CCCCN)C(=O)N[C@@H](CCCCN)C(=O)N[C@H](C(=O)N[C@@H](Cc1c[nH]cn1)C(=O)N[C@@H](Cc1c[nH]cn1)C(=O)N[C@H](C(=O)N[C@@H](CCC(=O)O)C(=O)N[C@@H](CCCNC(=N)N)C(=O)N[C@@H](C)C(=O)N[C@H](C(=O)N[C@@H](CCC(=O)O)C(=O)N[C@@H](C)C(=O)N[C@@H](CCC(N)=O)C(=O)N[C@@H](CCC(N)=O)C(=O)N[C@@H](CCCCN)C(=O)N[C@@H](CC(C)C)C(=O)N[C@@H](CC(C)C)C(=O)N[C@@H](CCC(N)=O)C(=O)N[C@@H](CC(C)C)C(=O)N[C@H](C(=O)N[C@H](C(=O)N[C@@H](Cc1c[nH]c2ccccc12)C(=O)NCC(=O)N[C@H](C(=O)N[C@@H](CCCCN)C(=O)N[C@@H](CCC(N)=O)C(=O)N[C@@H](CC(C)C)C(=O)N[C@@H](CCC(N)=O)C(=O)N[C@@H](C)C(=O)N[C@@H](CCCNC(=N)N)C(=O)N[C@H](C(=O)N[C@@H](CC(C)C)C(N)=O)[C@@H](C)CC)[C@@H](C)CC)C(C)C)[C@@H](C)O)[C@@H](C)CC)[C@@H](C)CC)[C@@H](C)CC)C(C)C)[C@@H](C)CC", "note": "(Ac-IEEIVKKIHHIERAIEAQQKLLQLTVWGIKQLQARIL-NH2)", "values": [{"measurement": "IC50", "setting": "SARS-CoV-2 [1]", "value": "> 20", "unit": "µM"}, {"measurement": "IC50", "setting": "SARS-CoV-2 [2]", "value": "> 20", "unit": "µM"}]}]}
